Laboratory results published in ChEMBL document CHEMBL1132437, “Synthesis and antimicrobial activity of 4H-4-oxoquinolizine derivatives: consequences of structural modification at the C-8 position” (1999).
Converted amounts (≈) assume the structure as drawn.

Tests used:
Burkholderia cepacia = assay: In vitro antibacterial activity against gram negative Pseudomonas cepacia 2961; type: functional
In short: (§1)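 Agar dilution MIC determination following the National Committee for Clinical Laboratory Standards recommendations.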

Mus musculus [1] = assay: In vivo efficacy against Escherichia coli JUHL in mouse protection test after by oral gavage; type: functional
In short: (§2)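 Mouse protection model: mice infected intravenously with 100-fold LD50 of the organism. Compound given by subcutaneous injection or oral gavage at 1 and 5 h after infection, over a dose range. Deaths tracked for 7 days post-inoculation. ED50 is the dose giving 50% survival of treated mice over the trial.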

Pseudomonas aeruginosa [2] = assay: In vitro antibacterial activity against Gram-negative Pseudomonas aeruginosa 5007; type: functional; conditions: Pseudomonas aeruginosa; read-out: MIC; in short: as §1
Staphylococcus aureus [3] = assay: In vivo efficacy against Staphylococcus aureus NCTC 10649M in mouse; type: functional; conditions: Staphylococcus aureus; read-out: ED50; in short: as §2
Pseudomonas aeruginosa [4] = assay: In vitro antibacterial activity against gram negative P. aeruginosa DPHP 5263; type: functional; conditions: Pseudomonas aeruginosa, DPHP 5263; read-out: MIC; in short: as §1
Staphylococcus aureus [5] = assay: In vitro antibacterial activity against gram-positive Staphylococcus aureus 1775; type: functional; in short: as §1
Staphylococcus aureus [6] = assay: In vitro antibacterial activity against gram-positive Staphylococcus aureus NCTC 10649M; type: functional; conditions: Staphylococcus aureus, NCTC 10649; read-out: MIC; in short: as §1
Staphylococcus aureus [7] = assay: In vivo efficacy against Staphylococcus aureus NCTC 10649M in mouse protection test after p.o. administration.; type: functional; in short: as §2
Escherichia coli [8] = assay: In vivo efficacy against Escherichia coli JUHL in mouse protection test after subcutaneous administration; type: functional; in short: as §2
Streptococcus pyogenes = assay: In vitro antibacterial activity against gram positive Streptococcus pyogenes 930; type: functional; conditions: Streptococcus pyogenes; read-out: MIC; in short: as §1
Escherichia coli [9] = assay: In vitro antibacterial activity against gram negative Escherichia coli KNK 437; type: functional; in short: as §1
Enterococcus faecium = assay: In vitro antibacterial activity against gram-positive Enterococcus faecium ATCC 8043; type: functional; in short: as §1
Mus musculus [10] = assay: In vivo efficacy against Streptococcus pneumoniae ATCC 6303 in mouse protection test after administration by oral gavage; type: functional; in short: as §2
Escherichia coli [11] = assay: In vivo efficacy against Escherichia coli JUHL in mouse protection test after p.o. administration.; type: functional; in short: as §2
Mus musculus [12] = assay: In vivo efficacy against Streptococcus pneumoniae ATCC 6303 in mouse protection test after subcutaneous administration; type: functional; conditions: sc; in short: as §2
Pseudomonas aeruginosa [13] = assay: In vivo efficacy against Pseudomonas aeruginosa 5007 in mouse protection test after administration by oral gavage; type: functional; in short: as §2
Mus musculus [14] = assay: In vivo efficacy against Staphylococcus aureus NCTC 10649M in mouse protection test after administration by oral gavage; type: functional
Pseudomonas aeruginosa [15] = assay: In vivo efficacy against Pseudomonas aeruginosa 5007 in mouse protection test after subcutaneous administration; type: functional; in short: as §2
Pseudomonas aeruginosa [16] = assay: Not Plasmodium species; type: functional
Streptococcus pneumoniae = assay: In vivo efficacy against Streptococcus pneumoniae ATCC 6303 in mouse protection test after s.c. administration.; type: functional; in short: as §2
Mus musculus [17] = assay: IIn vivo efficacy against Streptococcus pneumoniae ATCC 6303 in mouse protection test after oral administration by oral gavage
Mus musculus [18] = assay: InIn vivo efficacy against Escherichia coli JUHL in mouse protection test after administration by oral gavage; type: functional; in short: as §2
Mus musculus [19] = assay: In vivo efficacy against Staphylococcus aureus NCTC 10649M in mouse protection test after subcutaneous administration.; type: functional; conditions: sc; in short: as §2
Mus musculus [20] = assay: IIn vivo efficacy against Streptococcus pneumoniae ATCC 6303 in mouse protection test after administration by oral gavage; type: functional; in short: as §2
Mus musculus [21] = assay: In vivo efficacy against Staphylococcus aureus NCTC 10649M in mouse protection test after administration by subcutaneous administration; type: functional; conditions: sc; in short: as §2
Staphylococcus aureus [22] = assay: In vitro antibacterial activity against gram-positive Staphylococcus aureus NCTC 10649M
Mus musculus [23] = assay: IIn vivo efficacy against Escherichia coli JUHL in mouse protection test after by oral gavage; type: functional; in short: as §2
Mus musculus [24] = assay: In vivo efficacy against Staphylococcus aureus NCTC 10649M in mouse protection test after sub cutaneous administration; type: functional; in short: as §2
Mus musculus [25] = assay: In vivo efficacy against Streptococcus pneumoniae ATCC 6303 in mouse protection test […].; type: functional; in short: as §2
[26] = Burkholderia cepacia, read-out: MIC
[27] = Staphylococcus aureus, read-out: MIC
[28] = Staphylococcus aureus, po, read-out: ED50
[29] = Escherichia coli, sc, read-out: ED50
[30] = Escherichia coli, read-out: MIC
[31] = Enterococcus faecium, ATCC 8043, read-out: MIC
[32] = Escherichia coli, po, read-out: ED50
[33] = Pseudomonas aeruginosa, po, read-out: ED50
[34] = Pseudomonas aeruginosa, sc, read-out: ED50

MIC (Burkholderia cepacia; [26]) [µg/mL]	MIC (Pseudomonas aeruginosa [2]) [µg/mL]	MIC (Pseudomonas aeruginosa [4]) [µg/mL]	MIC (Staphylococcus aureus [5]; [27]) [µg/mL]	MIC (Staphylococcus aureus [6]) [µg/mL]	MIC (Streptococcus pyogenes) [µg/mL]	MIC (Escherichia coli [9]; [30]) [µg/mL]	MIC (Enterococcus faecium; [31]) [µg/mL]	Compound	ED50 (Staphylococcus aureus [3]) [mg/kg]	ED50 (Staphylococcus aureus [7]; [28]) [mg/kg]	ED50 (Escherichia coli [8]; [29]) [mg/kg]	ED50 (Pseudomonas aeruginosa [13]; [33]) [mg/kg]	ED50 (Pseudomonas aeruginosa [15]; [34]) [mg/kg]	ED50 (Escherichia coli [8]) [mg/kg]	also measured
0.78 (≈ 1.93 µM)	1.56 (≈ 3.87 µM)	12.5 (≈ 31 µM)	1.56 (≈ 3.87 µM)	0.05 (≈ 0.124 µM)	0.39 (≈ 0.967 µM)	0.39 (≈ 0.967 µM)	0.39 (≈ 0.967 µM)	COCCN[C@H]1CCN(c2c(F)cn3c(=O)c(C(=O)O)cc(C4CC4)c3c2C)C1	6.1	18.1	2.5				ED50 (Mus musculus [1]): > 10 mg/kg
1.56 (≈ 4.18 µM)	0.78 (≈ 2.09 µM)	12.5 (≈ 33.5 µM)	1.56 (≈ 4.18 µM)	0.05 (≈ 0.134 µM)	0.1 (≈ 0.268 µM)	0.39 (≈ 1.04 µM)	0.2 (≈ 0.536 µM)	Cc1c(N2CC[C@H](C)[C@H](N)C2)c(F)cn2c(=O)c(C(=O)O)cc(C3CC3)c12 (stereo in doubt; 3ss)	3.3					0.6	ED50 (Streptococcus pneumoniae): 1 mg/kg; ED50 (Escherichia coli [11]): 1.4 mg/kg; ED50 (Mus musculus [17]): 2 mg/kg; ED50 (Staphylococcus aureus [7]): 0.8 mg/kg
0.78 (≈ 2.1 µM)		0.62 (≈ 1.67 µM)	6.2 (≈ 16.7 µM)	0.1 (≈ 0.269 µM)		0.39 (≈ 1.05 µM)	0.2 (≈ 0.538 µM)	Cc1c(N2C[C@H]3CCN[C@H]3C2)c(F)cn2c(=O)c(C(=O)O)cc(C3CC3)c12		5	0.8	> 50	18		ED50 (Streptococcus pneumoniae; Streptococcus pneumoniae, sc, read-out: ED50): 2.3 mg/kg; ED50 (Mus musculus [18]): 10 mg/kg; ED50 (Mus musculus [19]): 1.5 mg/kg; ED50 (Mus musculus [20]): 11.2 mg/kg
								Cc1c(N2C[C@@H]3CCN[C@@H]3C2)c(F)cn2c(=O)c(C(=O)O)cc(C3CC3)c12 (stereo in doubt)		1.5				0.5	MIC (Burkholderia cepacia): 0.78 µg/mL (≈ 2.1 µM); ED50 (Mus musculus [21]): 0.6 mg/kg; MIC (Staphylococcus aureus [5]): 3.1 µg/mL (≈ 8.35 µM); ED50 (Escherichia coli [11]; [32]): 1.1 mg/kg; MIC (Staphylococcus aureus [22]): 0.05 µg/mL (≈ 0.135 µM); ED50 (Pseudomonas aeruginosa [13]): 17.9 mg/kg; MIC (Escherichia coli [9]): 0.1 µg/mL (≈ 0.269 µM); ED50 (Pseudomonas aeruginosa [15]): 5 mg/kg; MIC (Enterococcus faecium): 0.1 µg/mL (≈ 0.269 µM)
1.56 (≈ 4.18 µM)	0.39 (≈ 1.04 µM)	6.1 (≈ 16.3 µM)	0.39 (≈ 1.04 µM)	0.02 (≈ 0.0536 µM)	0.1 (≈ 0.268 µM)	0.1 (≈ 0.268 µM)	0.1 (≈ 0.268 µM)	CN[C@@H]1CN(c2c(F)cn3c(=O)c(C(=O)O)cc(C4CC4)c3c2C)C[C@@H]1C	1.3		0.5				ED50 (Mus musculus [23]): 2.7 mg/kg
								Cc1c(N2CC[C@H](C)C(N)C2)c(F)cn2c(=O)c(C(=O)O)cc(C3CC3)c12 (single isomer, unassigned)				> 50	> 32	2	ED50 (Streptococcus pneumoniae): 8 mg/kg; ED50 (Mus musculus [24]): 1.2 mg/kg; ED50 (Mus musculus [25]): 5.2 mg/kg; ED50 (Escherichia coli [11]): 12.5 mg/kg; ED50 (Staphylococcus aureus [7]): 6.3 mg/kg

Compound	MIC (Burkholderia cepacia; [26]) [µg/mL]	MIC (Pseudomonas aeruginosa [2]) [µg/mL]	MIC (Pseudomonas aeruginosa [4]) [µg/mL]	MIC (Staphylococcus aureus [5]; [27]) [µg/mL]	MIC (Staphylococcus aureus [6]) [µg/mL]	MIC (Streptococcus pyogenes) [µg/mL]	MIC (Escherichia coli [9]; [30]) [µg/mL]	MIC (Enterococcus faecium; [31]) [µg/mL]	ED50 (Staphylococcus aureus [3]) [mg/kg]	ED50 (Staphylococcus aureus [7]; [28]) [mg/kg]	ED50 (Escherichia coli [8]; [29]) [mg/kg]	ED50 (Pseudomonas aeruginosa [13]; [33]) [mg/kg]	ED50 (Pseudomonas aeruginosa [15]; [34]) [mg/kg]	ED50 (Escherichia coli [8]) [mg/kg]	also measured
O=C(O)c1cn(C2CC2)c2cc(N3CCNCC3)c(F)cc2c1=O [CIPROFLOXACIN]	6.2 (≈ 18.7 µM)			> 100	0.39 (≈ 1.18 µM)			0.39 (≈ 1.18 µM)	3.6		0.2	20	2.4		ED50 (Mus musculus [10]): > 100 mg/kg; ED50 (Escherichia coli [11]; [32]): 1.3 mg/kg; ED50 (Mus musculus [12]): 37.4 mg/kg; ED50 (Mus musculus [14]): 25 mg/kg; MIC (Pseudomonas aeruginosa [16]): 0.1 µg/mL (≈ 0.302 µM)
